Assay results taken from article PMC11600170 (JACS Au, 2024).

Key:
[1] = test system: MOLM13 cells; assay: RNA-seq with differential expression, KEGG enrichment and GSEA in MOLM13 cells; type: cell-based, human; conditions: 200 nM, 24 h, fold change ≥2 and adjusted p-value ≤0.05
[2] = test system: MOLM13 cells; assay: Cell viability / antiproliferation assay in MOLM13 cells; type: cell-based, human; conditions: 72-h viability, CRBN WT and CRBN-null HEK293T and MOLM13 cells, 10 μM and 1 μM
Summary of the method: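 Screening ran as a 72-h viability assay in CRBN wild-type and CRBN-null (knockout) HEK293T and MOLM13 cells. Lenalidomide and CC-885 served as controls. MOLM13 CRBN WT and KO cells were tested in biological triplicates, and the assay was repeated in three separate experiments.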

Row | SMILES | number of differentially expressed genes (DEGs) [1] | activity in CRBN-dependent proliferation screen [2]
1 | CN1CCc2[nH]c(-c3ccnc(NC(=O)[C@@H](CC(F)F)c4ccc(F)cc4)c3)c(Nc3ccccc3)c2C1=O [BAY-204] | 5,020 genes | –
2 | Cc1ccc(NC(=O)NCc2ccc3c(c2)CN(C2CCC(=O)NC2=O)C3=O)cc1Cl (stereo not drawn) [CC-885] | – | nonselective profile
3 | Nc1cccc2c1CN(C1CCC(=O)NC1=O)C2=O (stereo not drawn) [lenalidomide] | – | minimal activity
